Measured values as given in ChEMBL document CHEMBL1154186, “Synthesis, kinase inhibitory potencies, and in vitro antiproliferative evaluation of new Pim kinase inhibitors” (J Med Chem, 2009).
pIC50: −log10 of the molar value.

What was measured:
[1] = target: Serine/threonine-protein kinase pim-1 (Homo sapiens) (UniProt P11309); assay: Inhibition of Pim-1 assessed as residual enzyme activity at 10 uM relative to untreated control
[2] = target: Serine/threonine-protein kinase pim-2 (Homo sapiens) (UniProt Q9P1W9); assay: Inhibition of Pim-2 assessed as residual enzyme activity at 10 uM relative to untreated control
[3] = target: Serine/threonine-protein kinase pim-1 (Homo sapiens) (UniProt P11309); assay: Inhibition of Pim-1 assessed as residual enzyme activity at 1 uM relative to untreated control
[4] = target: Serine/threonine-protein kinase pim-2 (Homo sapiens) (UniProt Q9P1W9); assay: Inhibition of Pim-2 assessed as residual enzyme activity at 1 uM relative to untreated control
[5] = target: Serine/threonine-protein kinase pim-3 (Homo sapiens) (UniProt Q86V86); assay: Inhibition of Pim-3 assessed as residual enzyme activity at 10 uM relative to untreated control
[6] = target: Serine/threonine-protein kinase pim-3 (Homo sapiens) (UniProt Q86V86); assay: Inhibition of Pim-3 assessed as residual enzyme activity at 1 uM relative to untreated control
PA-1 = assay: Antiproliferative activity against human PA1 cells after 48 hrs by resazurin dye reduction assay; type: functional, cell-based; conditions: PA-1, 48 h
Procedure, shortened: (§1)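 Cells (human fibroblast primary culture, or PC3, DU145 or PA1 cancer lines) were kept as monolayers in Glutamax MEM with Earle's salts, 10% FCS, pyruvate, nonessential amino acids and gentamicin, at 37 °C in 5% CO2. 5×10^3 cells/well adhered for 16 h, then had 48 h continuous drug exposure (20 mM DMSO stock). Resazurin 25 µg/mL for 1 h; fluorescence ex 530/em 590 nm. IC50 from blank-corrected concentration–survival curves versus control wells.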

[7] = Antiproliferative activity against human fibroblasts after 48 hrs by resazurin dye reduction assay; type: cell-based; conditions: Fibroblast; procedure, shortened: as §1
PC-3 = assay: Antiproliferative activity against human PC3 cells after 48 hrs by resazurin dye reduction assay; type: functional, cell-based; conditions: PC-3, 48 h; procedure, shortened: as §1
DU-145 = assay: Antiproliferative activity against human DU145 cells after 48 hrs by resazurin dye reduction assay; type: functional, cell-based; conditions: DU-145, 48 h; procedure, shortened: as §1

Chain of Serine/threonine-protein kinase pim-2 (Homo sapiens) (Q9P1W9 whole entry, looked up): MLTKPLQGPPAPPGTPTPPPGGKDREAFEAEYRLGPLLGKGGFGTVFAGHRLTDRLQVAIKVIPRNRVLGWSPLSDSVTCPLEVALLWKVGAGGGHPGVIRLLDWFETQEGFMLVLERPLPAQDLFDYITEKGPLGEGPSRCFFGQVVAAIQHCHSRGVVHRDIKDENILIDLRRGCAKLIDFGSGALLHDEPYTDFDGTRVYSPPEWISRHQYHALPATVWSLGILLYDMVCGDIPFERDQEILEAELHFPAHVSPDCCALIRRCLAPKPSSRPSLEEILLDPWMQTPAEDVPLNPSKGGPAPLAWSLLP
Chain of Serine/threonine-protein kinase pim-1 (Homo sapiens) (P11309 whole entry, looked up): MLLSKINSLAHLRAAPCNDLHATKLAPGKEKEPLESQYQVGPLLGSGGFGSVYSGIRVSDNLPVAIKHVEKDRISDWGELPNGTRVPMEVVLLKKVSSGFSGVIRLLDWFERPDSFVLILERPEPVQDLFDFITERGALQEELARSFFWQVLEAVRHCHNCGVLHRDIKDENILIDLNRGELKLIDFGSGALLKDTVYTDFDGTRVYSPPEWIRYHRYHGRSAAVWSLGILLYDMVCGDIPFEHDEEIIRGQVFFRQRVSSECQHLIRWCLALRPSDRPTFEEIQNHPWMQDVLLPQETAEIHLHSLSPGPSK

| Activity [1] | Activity [2] | Activity [3] | Activity [4] | Activity [5] | Activity [6] | pIC50 (PC-3) | pIC50 (DU-145) | SMILES | pIC50 (PA-1) | pIC50 [7] |
| --- | --- | --- | --- | --- | --- | --- | --- | --- | --- | --- |
| 16% | 53% | 60% | 68% | 15% | 54% |  |  | O=Cc1c[nH]c2c1ccc1c3cc(-c4ccccc4)ccc3[nH]c12 |  |  |
| 35% | 50% | 90% | 69% | 21% | 72% |  |  | OCCc1c[nH]c2c1ccc1c3ccccc3[nH]c12 |  |  |
| 29% | 70% | 68% | 73% | 31% | 77% |  |  | O=Cc1c[nH]c2c1ccc1c3cc(-c4ccc(OC(F)(F)F)cc4)ccc3[nH]c12 |  |  |
| 28% | 47% | 72% | 46% | 18% | 68% |  |  | OCc1c[nH]c2c1ccc1c3ccccc3[nH]c12 |  |  |
| 6% | 32% | 39% | 59% | 6% | 26% |  |  | O=Cc1c[nH]c2c1ccc1c3cc(-c4ccc(F)cc4F)ccc3[nH]c12 |  |  |
| 39% | 70% | 69% | 67% | 48% | 77% |  |  | O=Cc1c[nH]c2c1ccc1c3cc(-c4ccc(-c5ccccc5)cc4)ccc3[nH]c12 |  |  |

More lines, now with the values behind:

| SMILES | Activity [1] | Activity [2] | Activity [3] | Activity [4] | Activity [5] | Activity [6] | pIC50 (PC-3) | pIC50 (DU-145) | pIC50 (PA-1) | pIC50 [7] |
| --- | --- | --- | --- | --- | --- | --- | --- | --- | --- | --- |
| COc1cccc(-c2ccc3[nH]c4c(ccc5c(C=O)c[nH]c54)c3c2)c1 | 17% | 31% | 64% | 65% | 12% | 46% |  |  |  |  |
| O=S(=O)(c1ccccc1)n1ccc2ccc3c4ccccc4[nH]c3c21 | 61% | 62% | 83% | 65% | 64% | 102% |  |  |  |  |
| CCN(CC)C(=O)/C(=N\O)c1c[nH]c2c1ccc1c3ccccc3[nH]c12 | 41% | 27% | 80% | 62% | 21% | 74% |  |  |  |  |
| NC(=O)c1c[nH]c2c1ccc1c3ccccc3[nH]c12 | 9% | 27% |  |  | 9% |  |  |  |  |  |
| O=Cc1c[nH]c2c1ccc1c3cc(-c4ccc(F)cc4)ccc3[nH]c12 | 15% | 55% | 65% | 72% | 15% | 54% |  |  |  |  |
| O=Cc1c[nH]c2c1ccc1c3cc(-c4ccc(C(F)(F)F)cc4)ccc3[nH]c12 | 28% | 52% | 79% | 49% | 23% | 70% |  |  |  |  |
| O=C(c1c[nH]c2c1ccc1c3ccccc3[nH]c12)C(F)(F)F | 20% | 30% | 61% | 54% | 7% | 20% |  |  |  |  |
| O=Cc1c[nH]c2c1ccc1c3cc(Br)ccc3[nH]c12 | 6% | 53% | 31% | 82% | 6% | 11% | 5.23 | 4.91 | 5.55 | 4.96 |
| Brc1ccc2[nH]c3c(ccc4cc[nH]c43)c2c1 | 12% | 46% | 69% | 67% | 8% | 55% |  |  |  |  |
